Laboratory results taken from ChEMBL document CHEMBL1649441, “Potency and bactericidal activity of iclaprim against recent clinical gram-positive isolates” (2009).
Converted amounts (≈) assume the structure as drawn.

Key:
Assay type in all cases: functional
Enterococcus faecium [1] = test: Antibacterial activity against Enterococcus faecium by CLSI broth microdilution method
Enterococcus faecium [2] = test: Antibacterial activity against Enterococcus faecium assessed as susceptible isolates by CLSI broth microdilution method
Enterococcus faecium [3] = test: Antibacterial activity against Enterococcus faecium assessed as resistant isolates by CLSI broth microdilution method
Enterococcus faecalis [4] = test: Antibacterial activity against Enterococcus faecalis by CLSI broth microdilution method
Enterococcus faecalis [5] = test: Antibacterial activity against Enterococcus faecalis assessed as susceptible isolates by CLSI broth microdilution method
Enterococcus faecalis [6] = test: Antibacterial activity against Enterococcus faecalis assessed as resistant isolates by CLSI broth microdilution method
Staphylococcus aureus [7] = test: Antibacterial activity against Methicillin-sensitive Staphylococcus aureus by CLSI broth microdilution method
[8] = test system: Streptococcus sp. 'group A'; test: Antibacterial activity against Beta-hemolytic Streptococcus group A assessed as susceptible isolates by CLSI broth microdilution method
Method in brief: (§1)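 Clinical isolates from skin/soft tissue, bloodstream and respiratory specimens were tested by broth microdilution per CLSI M7-A7 and M100-S18, with quality controls. Values are the number of isolates inhibited at each concentration, or MIC / percent susceptible. Highest concentration tested was 8 µg/ml for iclaprim and trimethoprim-sulfamethoxazole, and 64 µg/ml for trimethoprim.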

Staphylococcus aureus [9] = test: Antibacterial activity against Methicillin-resistant Staphylococcus aureus assessed as susceptible isolates by CLSI broth microdilution method
[10] = test system: Streptococcus sp. 'group A'; test: Antibacterial activity against Beta-hemolytic Streptococcus group A assessed as resistant isolates by CLSI broth microdilution method
Method in brief: (§2)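 Recent clinical isolates from skin/soft tissue, bloodstream and respiratory specimens. Tested by broth microdilution per CLSI M7-A7 and M100-S18, with the appropriate quality controls. The thymidine content of the test medium was assessed to rule out artifactual inhibition.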

[11] = test system: Streptococcus sp. 'group B'; test: Antibacterial activity against Beta-hemolytic Streptococcus group B by CLSI broth microdilution method; method in brief: as §1
[12] = test system: Streptococcus sp. 'group B'; test: Antibacterial activity against Beta-hemolytic Streptococcus group B assessed as susceptible isolates by CLSI broth microdilution method; method in brief: as §1
Staphylococcus aureus [13] = test: Antibacterial activity against Methicillin-resistant Staphylococcus aureus assessed as resistant isolates by CLSI broth microdilution method
[14] = test system: Streptococcus sp. 'group A'; test: Antibacterial activity against Beta-hemolytic Streptococcus group A by CLSI broth microdilution method; method in brief: as §1
Staphylococcus aureus [15] = test: Antibacterial activity against Methicillin-resistant Staphylococcus aureus by CLSI broth microdilution method
Staphylococcus aureus [16] = test: Antibacterial activity against Methicillin-sensitive Staphylococcus aureus assessed as resistant isolates by CLSI broth microdilution method
[17] = test system: Streptococcus sp. 'group B'; test: Antibacterial activity against Beta-hemolytic Streptococcus group B assessed as resistant isolates by CLSI broth microdilution method; method in brief: as §2
Staphylococcus aureus [18] = test: Antibacterial activity against Methicillin-sensitive Staphylococcus aureus assessed as susceptible isolates by CLSI broth microdilution method

SMILES	MIC50 (Enterococcus faecium [1]) [µg/mL]	MIC90 (Enterococcus faecium [1]) [µg/mL]	Activity (Enterococcus faecium [2]) [%]	Activity (Enterococcus faecium [3]) [%]	MIC50 (Enterococcus faecalis [4]) [µg/mL]	MIC90 (Enterococcus faecalis [4]) [µg/mL]	Activity (Enterococcus faecalis [5]) [%]	Activity (Enterococcus faecalis [6]) [%]	MIC50 (Staphylococcus aureus [7]) [µg/mL]	MIC90 (Staphylococcus aureus [7]) [µg/mL]	Activity [8] [%]	Activity (Staphylococcus aureus [9]) [%]	MIC50 [11] [µg/mL]	MIC90 [11] [µg/mL]	Activity [12] [%]	Activity (Staphylococcus aureus [13]) [%]	MIC [14] [µg/mL]	MIC50 [14] [µg/mL]	MIC90 [14] [µg/mL]	Activity (Staphylococcus aureus [18]) [%]	further results
CC1(C)S[C@@H]2[C@H](NC(=O)[C@H](N)c3ccccc3)C(=O)N2[C@H]1C(=O)O [AMPICILLIN]	> 16	> 16	11.9	88.1	≤ 4	≤ 4	100	0	–	–	–	–	–	–	–	–	–	–	–	–	MIC (Enterococcus faecalis [4]): ≤ 4 µg/mL
CCC[C@@H]1C[C@@H](C(=O)N[C@@H]([C@H]2O[C@H](SC)[C@H](O)[C@@H](O)[C@H]2O)[C@H](C)Cl)N(C)C1 [CLINDAMYCIN]	> 4	> 4	–	–	> 4	> 4	–	–	≤ 0.12	≤ 0.12	96.4	52.7	≤ 0.12	> 4	88.7	47	≤ 0.12	≤ 0.12	≤ 0.12	96.4	Activity [10]: 3.3%; MIC [11]: ≤ 0.12 µg/mL; MIC90 (Staphylococcus aureus [15]): > 4 µg/mL; Activity (Staphylococcus aureus [16]): 3.4%; Activity [17]: 10.3%
CC[C@H]1OC(=O)[C@H](C)[C@@H](O[C@H]2C[C@@](C)(OC)[C@@H](O)[C@H](C)O2)[C@H](C)[C@@H](O[C@@H]2O[C@H](C)C[C@H](N(C)C)[C@H]2O)[C@](C)(O)C[C@@H](C)C(=O)[C@H](C)[C@@H](O)[C@]1(C)O [ERYTHROMYCIN]	> 4	> 4	3	84.5	> 4	> 4	13.5	52.9	0.25 (≈ 0.341 µM)	> 4	–	14.6	≤ 0.12	> 4	73	84.3	≤ 0.12	≤ 0.12	> 4	77.9	Activity [10]: 16.1%; MIC50 (Staphylococcus aureus [15]): > 4 µg/mL; Activity (Staphylococcus aureus [16]): 21.1%; Activity [17]: 26%
C[C@H]1COc2c(N3CCN(C)CC3)c(F)cc3c(=O)c(C(=O)O)cn1c23.C[C@H]1COc2c(N3CCN(C)CC3)c(F)cc3c(=O)c(C(=O)O)cn1c23.O [LEVOFLOXACIN]	> 4	> 4	14.2	82.2	1	> 4	65.2	34.2	0.25	0.5	–	16.8	0.5	1	99.5	82.4	–	0.5	1	94.2	Activity [10]: 0%; MIC50 (Staphylococcus aureus [15]): > 4 µg/mL; MIC90 (Staphylococcus aureus [15]): > 4 µg/mL; Activity (Staphylococcus aureus [16]): 5.6%; Activity [17]: 0.5%
CC(=O)NC[C@H]1CN(c2ccc(N3CCOCC3)c(F)c2)C(=O)O1 [LINEZOLID]	1 (≈ 2.96 µM)	2 (≈ 5.93 µM)	99.3	0.7	1 (≈ 2.96 µM)	2 (≈ 5.93 µM)	100	0	2 (≈ 5.93 µM)	2 (≈ 5.93 µM)	100	–	1 (≈ 2.96 µM)	1 (≈ 2.96 µM)	100	–	–	1 (≈ 2.96 µM)	1 (≈ 2.96 µM)	100	MIC50 (Staphylococcus aureus [15]): 2 µg/mL (≈ 5.93 µM); MIC90 (Staphylococcus aureus [15]): 2 µg/mL (≈ 5.93 µM)
CC1(C)S[C@@H]2[C@H](NC(=O)Cc3ccccc3)C(=O)N2[C@H]1C(=O)O [PENICILLIN G]	–	–	–	–	–	–	–	–	–	–	100	–	≤ 0.06	≤ 0.06	100	–	≤ 0.06	≤ 0.06	≤ 0.06	–	MIC [11]: ≤ 0.06 µg/mL
CN(C)[C@@H]1C(O)=C(C(N)=O)C(=O)[C@@]2(O)C(O)=C3C(=O)c4c(O)cccc4[C@@](C)(O)[C@H]3C[C@@H]12 [TETRACYCLINE]	≤ 0.5	> 16	67.3	32	> 16	> 16	28.4	71.3	≤ 0.5	≤ 0.5	90.2	86.5	> 16	> 16	21.6	12.8	≤ 0.5	≤ 0.5	≤ 0.5	95.8	MIC (Enterococcus faecium [1]): ≤ 0.5 µg/mL; Activity [10]: 9.6%; MIC90 (Staphylococcus aureus [15]): > 16 µg/mL; Activity (Staphylococcus aureus [16]): 4%; Activity [17]: 77.9%
CN[C@H](CC(C)C)C(=O)N[C@H]1C(=O)N[C@@H](CC(N)=O)C(=O)N[C@H]2C(=O)N[C@H]3C(=O)N[C@H](C(=O)N[C@H](C(=O)O)c4cc(O)cc(O)c4-c4cc3ccc4O)[C@H](O)c3ccc(c(Cl)c3)Oc3cc2cc(c3O[C@@H]2O[C@H](CO)[C@@H](O)[C@H](O)[C@H]2O[C@H]2C[C@](C)(N)[C@H](O)[C@H](C)O2)Oc2ccc(cc2Cl)[C@H]1O [VANCOMYCIN]	1 (≈ 0.69 µM)	> 16	55.8	43.2	1 (≈ 0.69 µM)	2 (≈ 1.38 µM)	97.7	1.9	1 (≈ 0.69 µM)	1 (≈ 0.69 µM)	100	100	≤ 0.5	≤ 0.5	100	0	≤ 0.5	≤ 0.5	≤ 0.5	100	MIC [11]: ≤ 0.5 µg/mL; MIC50 (Staphylococcus aureus [15]): 1 µg/mL (≈ 0.69 µM); MIC90 (Staphylococcus aureus [15]): 1 µg/mL (≈ 0.69 µM); Activity (Staphylococcus aureus [16]): 0%
